The record followed here is ChEMBL document CHEMBL1126893, “Synthesis and CLOGP correlation of imidooxy anticonvulsants” (J Med Chem, 1993).

Experiment [1] deals with Mus musculus. As to the kind of experiment: Elevation of threshold for electroshock induced seizures in mice was measured by ip administration after 0.5 hr at the dose of 60 mg /kg. The class given is functional. Put shortly: (§1)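 Elevation of maximal (tonic extension) electroshock seizure threshold in male CF1 mice (23-34 g). Compound given ip as a 0.5% methylcellulose suspension at 60, 80 and 90 mg/kg, with testing at 0.5 h. Read-out is % elevation of threshold. TID20 is the dose raising the threshold by 20%.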

Experiment [2] has as its system Mus musculus. Description: Elevation of threshold for electroshock induced seizures in mice was measured by ip administration after 0.5 hr at the dose of 80 mg /kg. The class given is functional. Put shortly: as §1
In experiment [3] the test system is Mus musculus. As to the kind of experiment: Elevation of threshold for electroshock induced seizures in mice was measured by ip administration after 0.5 hr at the dose of 90 mg/kg. The class given is functional. To be noted: route intraperitoneal. Summed up:
as §1

For experiment [4], the species on record is Mus musculus. Description: TID20 was measured by MES test in mice. The class given is functional. Put shortly:
as §1

For experiment [5], the species on record is Mus musculus. As to the kind of experiment: Time of peak effect of activity of compound was measured by MES test in mice. The class given is functional. Summed up: (§2)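 Phase II quantification in mice after ip dosing. ED50 (scMet or MES) measured at the time of peak effect. TD50 (rotorod neurologic deficit) measured at the time of peak neurologic deficit. Medians and 95% confidence limits by the Litchfield-Wilcoxon method. Protective index = TD50/ED50. Time of peak effect determined in the MES or scMet test.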

The species entered for experiment [6] is Mus musculus. As to the kind of experiment: Time of peak effect of toxicity of compound was measured by MES test in mice. The class given is functional. Put shortly: as §2
The subject of experiment [7] is Mus musculus. As to the kind of experiment: Elevation of threshold for electroshock induced seizures in mice was measured by po administration after 0.5 hr at the dose of 200 mg/kg; 1/8. In kind it is functional. Summed up: (§3)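 Maximal electroshock test in male CF1 mice (23-34 g). Compound given as a 0.5% methylcellulose suspension ip or po, with testing at 0.5 h after several doses. Endpoint is protection from tonic hind limb extension.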

Experiment [8] concerns Mus musculus. Description: Elevation of threshold for electroshock induced seizures in mice was measured by po administration after 0.5 hr at the dose of 300 mg/kg; 2/8. In kind it is functional. Put shortly:
as §3

For experiment [9], the system named is Mus musculus. As to the kind of experiment: Elevation of threshold for electroshock induced seizures in mice was measured by po administration after 0.5 hr at the dose of 400 mg/kg; 2/5. In kind it is functional. Summed up: as §3
Experiment [10] deals with Mus musculus. As to the kind of experiment: Effective dose was measured in mouse by maximal electroshock method by ip administration; 100-122. In kind it is functional. Put shortly: as §2
On the technique in general: The maximal electroshock test induces tonic seizures with an electrical stimulus.

For experiment [11], the species on record is Mus musculus. Description: ED50 value of compound was expressed as dose protecting 50% of mice from tonic hind limb extension. The note with it: Hindlimb. In kind it is functional. Summed up:
as §3

The species named for experiment [12] is Mus musculus. Description: Protective index (TD50/ED50) value in MES test in mice. In kind it is functional.
Experiment [13] relates to Mus musculus. As to the kind of experiment: Time of peak effect of activity of compound was measured by both MES and sc Met test in mice. The class given is functional. Summed up: as §2
In experiment [14] the test system is Mus musculus. As to the kind of experiment: Time of peak effect of toxicity of compound was measured by both MES and sc Met test in mice. The class given is functional. Put shortly:
as §2

The species entered for experiment [15] is Mus musculus. As to the kind of experiment: animal or person.
The subject of experiment [16] is Mus musculus. Description: Anticonvulsant activity was measured by maximal electroshock test on mice at 0.25 hr at the dose of 100 mg/kg; number of animals protected/number of animals tested 2/2. In kind it is functional.
Experiment [17] has as its system Mus musculus. Description: Anticonvulsant activity was measured by rotarod toxicity test on mice at 30 min at the dose of 300 mg/kg; number of animals protected/number of animals tested 4/4. The class given is functional. On the technique in general: The rotarod test checks motor coordination on a turning rod.
Experiment [18] has as its system Mus musculus. Description: Anticonvulsant activity was measured by rotarod toxicity test on mice at 4 h at the dose of 300 mg/kg; number of animals protected/number of animals tested 0/2. In kind it is functional.
Experiment [19] relates to Mus musculus. As to the kind of experiment: Anticonvulsant activity was measured by subcutaneous pentylenetetrazole test on mice at 30 min at the dose of 300 mg/kg; number of animals protected/number of animals tested 1/1. In kind it is functional.
For experiment [20], the system named is Mus musculus. Description: Anticonvulsant activity was measured by subcutaneous pentylenetetrazole test on mice at 4 hr at the dose of 300 mg/kg; number of animals protected/number of animals tested 0/1. In kind it is functional.
Experiment [21] concerns Mus musculus. As to the kind of experiment: Anticonvulsant activity was measured by subcutaneous maximal electroshock test on mice at 1 hr at the dose of 100 mg/kg; number of animals protected/number of animals tested 1/2. The class given is functional.
Experiment [22] relates to Mus musculus. Description: Anticonvulsant activity was measured by rotarod toxicity test on mice at 0.25 hr at the dose of 100 mg/kg; number of animals protected/number of animals tested 0/4. The class given is functional.
In experiment [23] the test system is Mus musculus. Description: Anticonvulsant activity was measured by rotarod toxicity test on mice at 1 hr at the dose of 100 mg/kg; number of animals protected/number of animals tested 0/4. The class given is functional.
The subject of experiment [24] is Mus musculus. Description: Anticonvulsant activity was measured by maximal electroshock test on mice at 30 min at the dose of 300 mg/kg; number of animals protected/number of animals tested 1/1. In kind it is functional.
The subject of experiment [25] is Mus musculus. Description: Anticonvulsant activity was measured by subcutaneous pentylenetetrazole test on mice at 0.25 hr at the dose of 100 mg/kg; number of animals protected/number of animals tested 2/2. The class given is functional.
The subject of experiment [26] is Mus musculus. Description: Anticonvulsant activity was measured by subcutaneous pentylenetetrazole test on mice at 1 hr at the dose of 100 mg/kg; number of animals protected/number of animals tested 0/2. The class given is functional.
For experiment [27], the species on record is Mus musculus. As to the kind of experiment: Protective index (TD50/ED50) value in scMET test in mice. The class given is functional. Summed up:
as §2

The subject of experiment [28] is Mus musculus. Description: Anticonvulsant activity was measured by maximal electroshock test on mice at 4 h at the dose of 300 mg/kg; number of animals protected/number of animals tested 0/1. The class given is functional.
The test system of experiment [29] is Mus musculus. As to the kind of experiment: Effective dose was measured in mouse by maximal electroshock method by ip administration. In kind it is functional. Summed up: as §2

Usually ED50 stands for the dose at which the effect has come halfway, by size or by number of responders. A lower ED50 goes with an effect at a small dose. Turning to `O=C1CC2(CCCC2)C(=O)N1OCc1ccccc1`, the figures for the Elevation of threshold in the experiment on Mus musculus [1], in the experiment on Mus musculus [2] and in the experiment on Mus musculus [3] were 14%, 26% and 28%, respectively. This compound also showed a TID20 in the experiment listed under Mus musculus [4] of 71 mg/kg. In addition, the TPE in the experiment listed under Mus musculus [5] was found to be 0.25; in the experiment listed under Mus musculus [6], 4 toxicity. Further, the results for the “No. of mice protected/tested” value in the experiment with Mus musculus [7], with Mus musculus [8] and in the experiment with Mus musculus [9] were 1, 2 and 2, respectively. Besides, the ED50 with Mus musculus [10] was 111 mg/kg; in the experiment filed under Mus musculus [11], 494 mg/kg. This compound also returned a PI in the experiment filed under Mus musculus [12] above 4.5.
As to `CCCC(CCC)C(=O)O` [VALPROIC ACID], the TPE in the experiment on Mus musculus [13] was found to be 0.25 toxicity; in the experiment on Mus musculus [14], 0.25. In the experiment filed under Mus musculus [15], this compound came in with an ED50 of 149 mg/kg.
As to `O=C1CC2(CCCC2)C(=O)N1OCc1ccccc1Br`, the Ratio in the experiment with Mus musculus [16] turned out to be 2; with Mus musculus [17] it was 4; in the experiment on Mus musculus [18] it was 0; in the experiment with Mus musculus [19] it was 1; with Mus musculus [20] it was 0; in the experiment on Mus musculus [21] it was 1. Moreover, the Ratio is reported as 0 in the experiment on Mus musculus [22]; 0 in the experiment with Mus musculus [23]; 1 in the experiment on Mus musculus [24]; 2 in the experiment on Mus musculus [25]; 0 with Mus musculus [26]; 0 with Mus musculus [28]. Further, the TPE in the experiment with Mus musculus [13] and in the experiment on Mus musculus [14] was 0.25 each time. Further, the PI is on record as 2.3 in the experiment filed under Mus musculus [12] and 1.7 in the experiment listed under Mus musculus [27].
Regarding `NC(=O)N1c2ccccc2C=Cc2ccccc21` [CARBAMAZEPINE], the TPE in the experiment with Mus musculus [13] and in the experiment with Mus musculus [14] was 0.25 each time. Besides, in the experiment on Mus musculus [29], it took a dose of 8.8 mg/kg to reach the 50% effect level (ED50).
